# Most compounds without a hit are left out; they make up all but 4.6% or so of the library.
# OX1R antag-1 – OX1R (HCRTR1) antagonists, primary screen, fluorescence, CHO/OX1R cells, Fluo-8 calcium, orexin A; 330,000 compounds, 0.43% hits; Fluo-8 calcium fluorescence; Orexin/Hypocretin receptor type 1 (Homo sapiens), O43613; inhibition, % at 5 µM;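 active means inhibition above its plate's threshold, mean inhibition of all tested compounds on the plate plus 3 SD, cut at about 37% in these data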
# TAAR1 antag – human TAAR1 antagonists, primary screen, Fluo-8 calcium fluorescence, CHO RD-HGA16 cells; inhibition, % at 3 µM; antagonist; 360,000 compounds, 1.5% hits;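 active means inhibition above a per-plate cutoff, the mean inhibition of test compounds on that plate plus 3 SD, cut at about 49% in these data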
# Target sequence (Q96RJ0 whole entry, looked up): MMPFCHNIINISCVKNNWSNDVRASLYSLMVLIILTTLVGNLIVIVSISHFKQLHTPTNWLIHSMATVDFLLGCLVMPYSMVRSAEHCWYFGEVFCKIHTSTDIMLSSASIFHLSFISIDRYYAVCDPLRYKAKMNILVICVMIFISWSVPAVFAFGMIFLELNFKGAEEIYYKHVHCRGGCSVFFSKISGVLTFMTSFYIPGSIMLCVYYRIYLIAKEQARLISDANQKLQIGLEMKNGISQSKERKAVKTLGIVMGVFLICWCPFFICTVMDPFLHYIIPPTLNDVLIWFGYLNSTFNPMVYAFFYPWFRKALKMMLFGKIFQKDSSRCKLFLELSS
#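 Test system: RD-HGA16 CHO cells with stable hTAAR1 and Gα16 / Probe or stimulus: EC80 β-phenethylamine stimulus / Times: seeding 17-24 h prior, 75-min 37 °C, 30-min RT dye loading / Detection: Fluo-8 calcium-sensitive fluorescence / Read-out basis: % inhibition scaled between DMSO and EC80 PEA controls / Repeats: singlicate, one well per test compound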
# GPR7 antag – GPR7 receptor antagonists, primary screen, cell-based, fluorescence, single concentration; Neuropeptides B/W receptor type 1 (Homo sapiens), P48145; GPR7-expressing cells, fluorescence antagonist assay; inhibition, % at 4.4 µM; 290,000 compounds, 1.1% hits; in the data active means inhibition above about 16%, passing the limit was not always enough;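 further: cells stimulated with the agonist NPW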
# Target sequence (P48145 whole entry, looked up): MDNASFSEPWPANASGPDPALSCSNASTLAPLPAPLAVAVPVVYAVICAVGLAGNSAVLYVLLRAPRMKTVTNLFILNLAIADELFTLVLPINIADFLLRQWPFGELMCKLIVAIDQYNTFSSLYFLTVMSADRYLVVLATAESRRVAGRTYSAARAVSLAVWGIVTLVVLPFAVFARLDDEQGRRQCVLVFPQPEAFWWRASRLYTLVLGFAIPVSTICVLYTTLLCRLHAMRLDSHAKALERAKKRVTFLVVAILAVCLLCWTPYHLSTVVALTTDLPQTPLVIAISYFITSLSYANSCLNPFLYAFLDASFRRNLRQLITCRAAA
# TAAR1 ag – human TAAR1 agonists, primary screen, Fluo-8 calcium fluorescence, CHO RD-HGA16 cells. Trace amine-associated receptor 1 (Homo sapiens), Q96RJ0. vehicle wells 0%, saturating PEA agonist 100%. activation, % at 3 µM. 360,000 compounds, 0.99% hits;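 active means activation above the mean activation of all test compounds in the run plus 3 SD, cut at about 38% in these data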
#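 System: CHO RD-HGA16 cells carrying human TAAR1 plus Gα16; Incubation: 17-24 h seeding, 75 min 37 °C dye, 30 min RT; Measured by: Fluo-8 fluorescence, 5 s baseline then 140 s kinetic read; Control set: DMSO and PEA EC100; Replication: single well for each compound.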
# CHO parental Ca – ATP-evoked calcium signal inhibitors, parental CHO, primary screen, counter-screen for OX1R antagonist project, cell-based, fluorescence, Fluo-8 calcium dye. 330,000 compounds, 0.63% hits. AID 463079, 2010. parental CHO-K1, ATP-induced calcium, Fluo-8 fluorescence. inhibition, % at 5.6 µM;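 active means inhibition above that plate's mean sample inhibition plus 3 SD, cut at about 26% in these data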
#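 Measured by: calcium-sensitive Fluo-8 fluorescence / Test system: CHO parental line / Controls: ATP-challenged DMSO wells low, unchallenged DMSO wells high / Measure: % inhibition / Compound: single nominal dose of 5.6 µM per compound / Replicates: single well per compound, no replicates / Reagent: ATP as calcium-mobilizing challenge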
# OX1R antag-2 – antagonists of human orexin 1 receptor (OX1R); Orexin/Hypocretin receptor type 1 (Homo sapiens), O43613; OX1R-expressing cells, FRET antagonist read-out; inhibition, % at 6.6 µM; 330,000 compounds, 1.8% hits; AID 485270, 2010; in the data active means inhibition mostly above about 38%, no sharp cut-off; inactive means mostly below about 40%
# A number is an active result; – = inactive; · = no result given.
SMILES,OX1R antag-1,TAAR1 antag,GPR7 antag,TAAR1 ag,CHO parental Ca,OX1R antag-2
O=C(CNC(=O)COc1ccccc1)NCCN1CCOCC1,–,–,·,–,–,–
CC(=O)c1cccc(N=Cc2c(O)c3ccccc3oc2=O)c1,–,–,–,–,–,–
CCCC(=O)Nc1ccc(Cl)c(NC(=O)c2cccnc2Cl)c1,–,–,–,39,–,–
O=C(Nc1nccs1)c1cc2cc(Cl)ccc2oc1=O,–,–,–,–,–,–
Cc1cc(C)n2nc(N)c(N=Nc3cccc(Cl)c3)c2n1,–,–,–,–,–,51
COc1cc(/C=C2\SC(=N)N(c3ccc4c(c3)OCO4)C2=O)cc(OC)c1O,–,–,–,–,–,51
[O-][n+]1cccc2c(Br)cc(Br)c(O)c21,–,–,–,–,30,–
COC(=O)CCCNC(=O)c1ccc(S(=O)(=O)NCc2ccco2)cc1,–,–,·,–,–,–
Cc1ccc(-c2ocnc2C(=O)Nc2ccccc2NC(=O)c2ccccn2)cc1,–,–,–,–,–,–
COC(=O)CNC(=O)/C=C/c1cc(Br)ccc1OC,–,–,–,–,–,–
CC(C)(C)c1ccc(/C=C/C(=O)Nc2ccncc2)cc1,–,53,–,–,–,–
N=c1oc2c3c4c(cc2cc1C(=O)Nc1ccccc1)CCCN4CCC3,94.2,·,–,·,62.4,95.0
O=C(Cn1cnc2c(NCc3ccccc3)ncnc21)NCCCN1CCCC1=O,–,–,·,–,–,–
Cc1ccc(-n2c(SCC(=O)NCCN3C(=O)CSC3=O)nnc2-c2cccc(C)c2)cc1,–,–,–,–,–,–
Cc1cccc(CN2CCc3c([nH]c4ccccc34)C2)c1,–,–,–,–,–,–
Cc1cc(C(=O)COc2ccccc2C(N)=O)c(C)n1CC1CCCO1 (stereo unspecified),–,–,–,–,33.9,–
CCN(CC)c1ccc(C(=O)N/N=C/c2ccccc2OC(F)F)cc1,–,–,–,–,–,74
CC1(C)Cc2cccc(OCC(=O)NC3CC3)c2O1,–,–,–,–,–,–
C1=C(c2ccccc2)CCN(c2ncnc3nc[nH]c23)C1,–,–,–,–,–,50.2
O=C1NC[C@H](c2ccccc2)OC(=O)[C@H](Cc2ccc(F)cc2)CC/C=C/C[C@H]1CC(=O)N(CCO)Cc1ccccc1,–,62,·,41,–,–
COc1cc(NC(=O)CSc2ccc(-c3ccccn3)nn2)cc(OC)c1,–,–,–,–,–,60
CC(C)CC(c1nnnn1CCc1ccccc1)N1CCN(C(=O)c2ccco2)CC1 (stereo unspecified),–,–,–,–,–,–
CC(C)(C)OC(=O)C[C@@H]1C/C=C\C[C@@H](CC(=O)N(CCO)Cc2ccccc2)C(=O)N[C@@H](c2ccccc2)COC1=O,–,49,·,–,–,–
Cc1ccc(N2C(=O)[C@@H]3Cc4ccccc4CN3C2=O)cc1,–,–,–,–,–,–
O=C1OC(c2ccc3c(c2)OCO3)N(C(=O)c2ccc(Cl)c(Cl)c2)c2ccccc21 (stereo unspecified),–,–,–,–,–,76.2
SMILES,OX1R antag-1,TAAR1 antag,GPR7 antag,TAAR1 ag,CHO parental Ca,OX1R antag-2
CCOCCCn1c(SCC(=O)Nc2ccccc2)nc2ccccc2c1=O,–,–,–,–,–,–
Cc1nc2sc(C(=O)OC(C)C)c(N)c2c(C)c1C,–,–,–,–,–,–
CCOc1ccccc1C(=O)Nc1cccc2cccnc12,–,–,–,–,–,44.5
COCCn1c(C)cc(C(=O)CSc2nc3ccccc3c(=O)[nH]2)c1C,–,–,–,–,–,–
CCC(C(=O)NC1CCCCCC1)n1nc(C)n2c(cc3occc32)c1=O (stereo unspecified),–,–,–,–,–,–
COc1ccccc1-c1noc(CCC(=O)N2CCN(c3cc(C)ccc3C)CC2)n1,–,56,·,–,–,–
CSCCC(NC(=O)c1ccccc1)c1nc(-c2ccccc2)no1 (stereo unspecified),·,·,–,·,·,·
Cn1nnnc1SCC(=O)NCC(=O)c1ccccc1,–,–,–,–,–,–
CCOc1ccc(S(=O)(=O)NCC2CCCO2)c2ccccc12 (stereo unspecified),–,–,–,–,–,–
O=C(Nc1ccc(Cl)c(C(F)(F)F)c1)[C@@H]1CC=C[C@@H]2CCN(C3CCCCC3)C(=O)[C@@H]21,–,–,·,–,–,–
O=C1NC[C@H](c2ccccc2)OC(=O)[C@@H](Cc2ccc(F)cc2)CC/C=C/C[C@H]1CC(=O)N(CCO)Cc1ccccc1,–,71,·,–,–,–
COc1cc(/C=C/C(=O)N2CCCc3ccccc32)cc(OC)c1OC,–,52,–,–,–,–
COc1cccc(NC(=O)CNC(C)CCC(C)C)c1 (stereo unspecified),–,–,–,38,–,–
O=[N+]([O-])c1ccccc1N/N=C/c1c[nH]c2ccccc12,–,–,–,–,–,–
Cc1ccc(S(=O)(=O)N2c3ccccc3-c3c(ssc3=S)C2(C)C)cc1,42,–,–,–,–,88
Nc1ccn(C2CSC(CO)O2)c(=O)n1 (stereo unspecified),·,–,·,–,·,·
O=C(COc1ccc(-c2ccccc2)cc1)N/N=C/c1ccccc1Br,–,–,–,–,–,–
O=C(COC(=O)c1cc(=O)c2ccccc2o1)Nc1ccc2ccccc2c1,–,–,–,40,–,–
CCNC(=O)OC[C@H]1O[C@H](C#Cc2ccc(C(C)(C)C)cc2)C=C[C@H]1O,·,–,·,–,·,·
COc1ccccc1N1CCN(C(=O)Cc2c(C(=O)O)[nH]c3ccc(Cl)cc23)CC1,–,–,–,–,–,–
Fc1ccc(N/N=C/c2ccncc2)c(F)c1,–,–,–,–,–,–
